Usually MIC stands for the least concentration at which growth counts as inhibited. The CC50 is the concentration that lowers cell viability or growth by half.

Experimental findings from ChEMBL document CHEMBL5346861, “Designing quinoline-isoniazid hybrids as potent anti-tubercular agents inhibiting mycolic acid biosynthesis” (Eur J Med Chem, 2022) are described below.

For series [1], the system named is Mycobacterium tuberculosis. The series can be described thus: Antimycobacterial activity against Mycobacterium tuberculosis mc2 6230 assessed as inhibition of bacterial growth measured after 7 days by broth dilution method. Type of series: functional. To be noted: mc2 6230, 168 h, time 7 day. A digest of the protocol:
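Pantothenate auxotroph carrying empty pMV261. 2-fold serial dilutions, 37 °C, no agitation, 7 days. MIC99 is the lowest concentration with no turbidity change. DMSO vehicle control.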
A general note: Broth dilution looks for growth in wells or tubes with falling amounts of substance.

Series [2] deals with Mycobacterium tuberculosis. The series can be described thus: Inhibition of mycolic acid biosynthesis in Mycobacterium tuberculosis mc2 6230 assessed as decrease in alpha-mycolic acid at 1.25 ug/ml incubated for 15 mins followed by 14C-labeled acetate addition measured after 7 hrs by TLC analysis. Type of series: functional, organism-based. The conditions noted are these: dose 1.25 µg/ml, time 435.0 min.

The subject of series [3] is Mycobacterium tuberculosis. The series can be described thus: Inhibition of fatty acid methyl esters production in Mycobacterium tuberculosis mc2 6230 incubated for 15 mins followed by 14C-labeled acetate addition measured after 7 hrs by TLC analysis. The series is classed as functional. To be noted: time 435.0 min.
Series [4] relates to Mycobacterium tuberculosis. The series can be described thus: Inhibition of mycolic acid biosynthesis in Mycobacterium tuberculosis mc2 6230 assessed as decrease in keto-mycolic acid at 1.25 ug/ml incubated for 15 mins followed by 14C-labeled acetate addition measured after 7 hrs by TLC analysis. The series is classed as functional, organism-based. To be noted: dose 1.25 µg/ml, time 435.0 min.

Series [5] deals with Mycobacterium tuberculosis. Description: Inhibition of mycolic acid biosynthesis in Mycobacterium tuberculosis mc2 6230 assessed as decrease in methoxy-mycolic acid incubated for 15 mins followed by 14C-labeled acetate addition measured after 7 hrs by TLC analysis. Type of series: functional, organism-based. The conditions noted are these: time 435.0 min.
In series [6] the test system is Mycobacterium tuberculosis. Description: Antimycobacterial activity against Mycobacterium tuberculosis mc2 6230 assessed as reduction in log10 CFU at 20 times of MIC measured after 6 days by time-killing kinetics assay. The series is classed as functional. The conditions noted are these: time 6 day. A digest of the protocol:
(§1)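 Exposed to 1x, 5x or 20x MIC at 37 °C for up to 6 days. Serial dilutions plated on 7H10/OADC/pantothenate and colonies counted after 3 weeks. Mean of four independent experiments in technical triplicate, with SD. DMSO negative control.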

The nature of series [7]: Cytotoxicity against human THP-1 cells assessed as reduction in cell viability measured after 24 hrs by resazurin staining based analysis. The series is classed as toxicity. A digest of the protocol: (§2)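 THP-1 monocytes differentiated with 20 ng/mL PMA for 48 hrs at 1×10^5 cells/well. Compounds added by serial dilution from 100 µg/mL for 24 or 72 hrs at 37 °C and 5% CO₂. Resazurin 10% for 4 hrs, fluorescence at ex 540/em 590 nm. Mean of three independent experiments in triplicate. INH and RFB reference drugs.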

Series [8] relates to Mycobacterium tuberculosis. Description: Inhibition of mycolic acid biosynthesis in Mycobacterium tuberculosis mc2 6230 assessed as decrease in alpha-mycolic acid incubated for 15 mins followed by 14C-labeled acetate addition measured after 7 hrs by TLC analysis. The series is classed as functional, organism-based. To be noted: time 435.0 min.
Series [9] has as its system Mycobacterium tuberculosis. The series can be described thus: Inhibition of mycolic acid biosynthesis in Mycobacterium tuberculosis mc2 6230 assessed as decrease in methoxy-mycolic acid at 1.25 ug/ml incubated for 15 mins followed by 14C-labeled acetate addition measured after 7 hrs by TLC analysis. To be noted: dose 1.25 µg/ml, time 435.0 min. The series is classed as functional, organism-based.

Series [10] has as its system Mycobacteroides abscessus. Description: Antimycobacterial activity against Mycobacterium abscessus CIP104536 smooth variant assessed as inhibition of bacterial growth measured after 4 days by broth dilution method. The conditions noted are these: CIP104536, 96 h, time 4 day. Type of series: functional. The gist of the method: (§3)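 MIC99 by CLSI broth 2-fold serial dilution in CaMHB. Inoculum 5.10⁶ CFU/mL. Incubated at 30 °C and read by turbidity after 4 days. DMSO vehicle control, INH reference.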

In series [11] the test system is Mycobacteroides abscessus. Description: Antimycobacterial activity against Mycobacterium abscessus CIP104536 rough variant assessed as inhibition of bacterial growth measured after 4 days by broth dilution method. To be noted: CIP104536, 96 h, time 4 day. The series is classed as functional. A digest of the protocol: as §3
Series [12] deals with Mycobacterium tuberculosis. The series can be described thus: Antimycobacterial activity against Mycobacterium tuberculosis mc2 6230 assessed as reduction in log10 CFU at 5 times of MIC measured after 3 days by time-killing kinetics assay. Type of series: functional. The conditions noted are these: time 3 day. A digest of the protocol:
as §1

The test system of series [13] is Mycobacterium tuberculosis. The series can be described thus: Antimycobacterial activity against Mycobacterium tuberculosis mc2 6230 assessed as reduction in log10 CFU at 1 time of MIC measured after 6 days by time-killing kinetics assay. The series is classed as functional, organism-based. The conditions noted are these: time 6.0 day. A digest of the protocol:
as §1

Series [14] in a line: Cytotoxicity against human THP-1 cells assessed as reduction in cell viability measured after 72 hrs by resazurin staining based analysis. The series is classed as toxicity. A digest of the protocol: as §2
Background: Resazurin is reduced to fluorescent resorufin, in cell work by metabolically active cells.

In series [15] the test system is Mycobacterium tuberculosis. The series can be described thus: Antimycobacterial activity against Mycobacterium tuberculosis mc2 6230 assessed as inhibition of bacterial growth at 1 ug/ml measured after 7 days by broth dilution method. The conditions noted are these: dose 1.0 µg/ml, time 7.0 day. Type of series: functional, organism-based.
A further series deals with Mycobacterium marinum. The series can be described thus: Antimycobacterial activity against Mycobacterium marinum M strain assessed as inhibition of bacterial growth measured after 6 days by broth dilution method. The series is classed as functional. The conditions noted are these: 144 h, time 6 day. A digest of the protocol:
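MIC99 by 2-fold serial broth dilution in 7H9 with 10% OADC and 0.025% tyloxapol. Inoculum 5.10⁶ CFU/mL. Incubated without agitation at 30 °C, scored for no turbidity change after 6 days. DMSO vehicle control.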

Series [16] has as its system Mycobacterium tuberculosis. Description: Inhibition of mycolic acid biosynthesis in Mycobacterium tuberculosis mc2 6230 assessed as decrease in keto-mycolic acid incubated for 15 mins followed by 14C-labeled acetate addition measured after 7 hrs by TLC analysis. The conditions noted are these: time 435.0 min. Type of series: functional, organism-based.
In series [17] the test system is Mycobacterium tuberculosis. The series can be described thus: Antimycobacterial activity against Mycobacterium tuberculosis H37Rv assessed as inhibition of bacterial growth. The series is classed as functional.

≈ marks a conversion by molar mass, not a printed value. Calls of active or inactive are those of the source. No cut-off for these calls is given here. A value given as a limit tells only on which side of the number the result lay.

Regarding `O=C(N/N=C/c1ccccc1-n1cc(CN2CCN(c3ccnc4cc(Cl)ccc34)CC2)nn1)c1ccncc1`, the MIC in series [1] is 0.25 µg/mL (≈ 0.453 µM); in [10], greater than 200 µg/mL; in [11] it was greater than 200 µg/mL; with Mycobacterium marinum, 50 µg/mL (≈ 90.6 µM). Also, the inhibition result in series [2], in series [4] and in series [9] was “Active” throughout. Further, the inhibition entry in series [3] was “inactive”. Also, the inhibition entry in [5], in series [8] and in series [16] was “Dose-Dependent Effect” each time. Also, the Activity is reported as roughly 3 log10CFU/ml in series [6] and 2 log10CFU/ml in series [12]. For the same compound, the CC50 at 24 h in [7] was found to be 13 µg/mL (≈ 23.5 µM). Moreover, the result in series [13] and in series [15] was Active. Further, in series [14], the 50% cytotoxic concentration (CC50) at 72 h was found to be 18 µg/mL (≈ 32.6 µM).
As to `O=C(N/N=C/c1ccccc1)c1ccncc1` [N'-BENZYLIDENE ISONICOTINOHYDRAZIDE], the MIC in series [17] came to 0.05 µg/mL.
Still for that read-out and setting: the result for `CC(C)c1ccc(-c2nc(CN3CCN(c4ccnc5cc(Cl)ccc45)CC3)no2)cc1` reads 1.11 µM.
